Measurements taken from PMC10433104 (Journal of medicinal chemistry, 2023).

target: PDE4D7-S129D (PDE4D*) (Homo sapiens, UniProt Q08499, S190D); assay: PDE4 enzyme inhibition assay; type: biochemical; details: ratio of IC50 for PDE4B* over that for PDE4D*
Procedure, shortened: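 Mutationally activated dimeric enzymes were used: PDE4D7-S129D (PDE4D*) and PDE4B1-S133D (PDE4B*). PDE4B served as the comparator for the PDE4 subtypes. Activity was read with a real-time coupled enzyme assay rather than a fluorescein-labelled cAMP substrate. An IC50 was obtained against each enzyme, and selectivity was taken as PDE4B* IC50 divided by PDE4D* IC50 (B/D ratio).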

PDE4D7-S129D (PDE4D*), sequence (Q08499 1-748 isoform Q08499-11 S129D, species assumed): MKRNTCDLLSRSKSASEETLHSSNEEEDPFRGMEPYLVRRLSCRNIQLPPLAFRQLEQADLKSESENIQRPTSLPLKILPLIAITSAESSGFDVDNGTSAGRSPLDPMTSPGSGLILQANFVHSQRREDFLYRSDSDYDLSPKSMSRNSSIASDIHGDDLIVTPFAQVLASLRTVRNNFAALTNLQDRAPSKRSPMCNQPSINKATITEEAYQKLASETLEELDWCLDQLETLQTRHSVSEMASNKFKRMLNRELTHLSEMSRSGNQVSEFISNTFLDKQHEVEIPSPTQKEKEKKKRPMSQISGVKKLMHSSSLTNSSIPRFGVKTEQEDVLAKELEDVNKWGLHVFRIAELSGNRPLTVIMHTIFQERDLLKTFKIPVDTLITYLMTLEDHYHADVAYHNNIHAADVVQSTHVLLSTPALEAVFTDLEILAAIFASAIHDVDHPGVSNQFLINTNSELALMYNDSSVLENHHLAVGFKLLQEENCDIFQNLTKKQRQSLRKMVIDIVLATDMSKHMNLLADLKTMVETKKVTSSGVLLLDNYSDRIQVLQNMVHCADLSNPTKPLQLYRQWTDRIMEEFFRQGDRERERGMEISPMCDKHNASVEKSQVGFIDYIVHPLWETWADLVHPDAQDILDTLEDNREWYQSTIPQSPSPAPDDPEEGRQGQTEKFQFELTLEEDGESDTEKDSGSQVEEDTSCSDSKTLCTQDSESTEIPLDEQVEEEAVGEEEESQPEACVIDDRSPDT

Compound | Selectivity B/D
Fc1ccc(Cc2cn[nH]c2)nc1-c1cccc(Cl)c1 [Compound 10, 6-((1H-Pyrazol-4-yl)methyl)-2-(3-chlorophenyl)-3-fluoropyridine] | >13
COc1ccc(Nc2cn[nH]c2)nc1-c1cccc(C(F)(F)F)c1 [Compound 13, 5-Methoxy-N-(1H-pyrazol-4-yl)-6-(3-(trifluoromethyl)phenyl)pyridin-2-amine] | >2
COc1ccc(Oc2cn[nH]c2)nc1-c1cccc(OC(F)F)c1 [Compound 18, 6-((1H-Pyrazol-4-yl)oxy)-2-(3-(difluoromethoxy)phenyl)-3-methoxypyridine] | >6
COc1cccc(-c2nc(Nc3cn[nH]c3)ccc2OC(F)F)c1 [Compound 20, 5-(Difluoromethoxy)-6-(3-methoxyphenyl)-N-(1H-pyrazol-4-yl)pyridin-2-amine] | >15
COc1ccc(Cn2cccn2)nc1-c1cccc(F)c1 [Compound 24, 6-((1H-Pyrazol-1-yl)methyl)-2-(3-fluorophenyl)-3-methoxypyridine] | >2
COc1ccc(Cn2cnc(C(F)(F)F)n2)nc1-c1cccc(OC(F)F)c1 [Compound 31, 2-(3-(Difluoromethoxy)phenyl)-3-methoxy-6-((3-(trifluoromethyl)-1H-1,2,4-triazol-1-yl)methyl)pyridine] | >13
COc1ccc(Cn2cncn2)nc1-c1cccc(OC(F)F)c1 [Compound 32, 6-((1H-1,2,4-Triazol-1-yl)methyl)-2-(3-(difluoromethoxy)phenyl)3-methoxypyridine] | >649
COc1ccc(Cn2ncnn2)nc1-c1cccc(OC(F)F)c1 [Compound 34, 6-((2H-Tetrazol-2-yl)methyl)-2-(3-(difluoromethoxy)phenyl)-3methoxypyridine] | >472
COc1cccc(-c2nc(COc3cn[nH]c3)ccc2OC(F)F)c1 [Compound 40, 6-(((1H-Pyrazol-4-yl)oxy)methyl)-3-(difluoromethoxy)-2-(3methoxyphenyl)pyridine] | >27

Next, values leading:

Selectivity B/D | Compound
>13 | COc1cccc(-c2nc(Cn3cnc(C(F)(F)F)n3)ccc2OC(F)F)c1 [Compound 44, 3-(Difluoromethoxy)-2-(3-methoxyphenyl)-6-((3-(trifluoromethyl)-1H-1,2,4-triazol-1-yl)methyl)pyridine]
>238 | COc1cccc(-c2nc(Cn3cncn3)ccc2OC(F)F)c1 [Compound 45, 6-((1H-1,2,4-Triazol-1-yl)methyl)-3-(difluoromethoxy)-2-(3methoxyphenyl)pyridine]
>575 | COc1cccc(-c2nc(Cn3ncnn3)ccc2OC(F)F)c1 [Compound 47, 6-((2H-Tetrazol-2-yl)methyl)-3-(difluoromethoxy)-2-(3methoxyphenyl)pyridine]
>2519 | COc1ccc(Cc2ccc(CCO)cc2)nc1-c1cccc(OC(F)F)c1 [Compound 53, 2-(4-((6-(3-(Difluoromethoxy)phenyl)-5-methoxypyridin-2-yl)methyl)phenyl)ethan-1-ol]
>621 | COc1ccc(Cc2ccc(CCCO)cc2)nc1-c1cccc(OC(F)F)c1 [Compound 54, 3-(4-((6-(3-(Difluoromethoxy)phenyl)-5-methoxypyridin-2-yl)methyl)phenyl)propan-1-ol]
>420 | COc1cccc(-c2nc(Cc3ccc(CCCO)cc3)ccc2OC(F)F)c1 [Compound 56, 3-(4-((5-(Difluoromethoxy)-6-(3-methoxyphenyl)pyridin-2-yl)methyl)phenyl)propan-1-ol]
>61 | FC(F)Oc1cccc(-c2nc(Cc3cn[nH]c3)ccc2OCc2ccccc2)c1 [Compound 57]
>13 | FC(F)Oc1cccc(-c2nc(Cc3ccncc3)ccc2OCc2ccccc2)c1 [Compound 58, 3-(Benzyloxy)-2-(3-(difluoromethoxy)phenyl)-6-(pyridin-4ylmethyl)pyridine]
>57 | FC(F)Oc1cccc(-c2nc(Cn3ccnc3)ccc2OCc2ccccc2)c1 [Compound 59, 6-((1H-Imidazol-1-yl)methyl)-3-(benzyloxy)-2-(3(difluoromethoxy)phenyl)pyridine]
